Like-named read-outs stand apart in the source and are kept apart here.
Assays:
AtsB = AtsB (Mycobacterium tuberculosis, UniProt O65931); conditions: 10 µM probe, 7-8 min; native gel-resolved lysate
Helix pomatia sulfatase [1] = experiment: fluorogenic hydrolysis assay; type: biochemical; conditions: read-out: Helix pomatia ^[b]; potassium acetate buffer pH 5.0, 37 °C
In short: (§1)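 Commercial Helix pomatia sulfatase was incubated with the fluorogenic sulfate substrate in potassium acetate buffer (pH 5.0) at 37 °C. Formation of the released fluorophore was monitored over time. Substrate-only reactions without enzyme served as the background control. KM and Vmax (pmoles/sec) were derived from the kinetics, and Vmax/KM was calculated from them.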

Helix pomatia sulfatase [2] = experiment: fluorogenic hydrolysis assay; type: biochemical; conditions: read-out: Helix pomatia ^[b]; potassium acetate buffer pH 5.0, 37 °C; remark: listed apart in the source
In short: as §1

Compound	in-gel fluorescence after native gel of lysate (AtsB)	Km (Helix pomatia sulfatase [1]) [µM]	Km (Helix pomatia sulfatase [2]) [µM]
CC1(C)C2=C(Cl)C(=O)C(Cl)=CC2=Nc2ccc(OS(=O)(=O)O)cc21 [DDAO-sulfate]	AtsB can hydrolyze both RS and DDAO-sulfate, but not MFS		
COc1ccc2c(c1)Oc1cc(OS(=O)(=O)O)ccc1C21OC(=O)c2ccccc21 (stereo not shown) [MFS]		24.8 ± 2.2	
O=c1ccc2nc3ccc(OS(=O)(=O)O)cc3oc-2c1 [RS]	AtsB can hydrolyze both RS and DDAO-sulfate, but not MFS		17.5 ± 0.9

Source: PMC4084507 (Chembiochem : a European journal of chemical biology, 2014)
